{"source": "ChEMBL document CHEMBL1138113", "about": "“The design and synthesis of YC-1 analogues as probes for soluble guanylate cyclase” (Bioorg Med Chem Lett, 2006)", "format_in_all_cases": "functional", "key": {"[1]": {"biological_target": "T1, Soluble guanylate cyclase (Homo sapiens) (UniProt Q02153+O75343+P33402+Q02108)", "experiment": "Ratio of activation of sGC by compound over that of control, in absence of carbon monooxide (basal activity 33+/-3 nmol/min/mg)"}, "[2]": {"biological_target": "T1, Soluble guanylate cyclase (Homo sapiens)", "experiment": "Ratio of activation of sGC by compound over that of control, in presence of carbon monooxide (basal activity 33+/-3 nmol/min/mg in absence of CO)"}, "[3]": {"biological_target": "Soluble guanylate cyclase (Homo sapiens, UniProt O75343+P33402+Q02108+Q02153)", "sequence (Q02153 whole entry)": "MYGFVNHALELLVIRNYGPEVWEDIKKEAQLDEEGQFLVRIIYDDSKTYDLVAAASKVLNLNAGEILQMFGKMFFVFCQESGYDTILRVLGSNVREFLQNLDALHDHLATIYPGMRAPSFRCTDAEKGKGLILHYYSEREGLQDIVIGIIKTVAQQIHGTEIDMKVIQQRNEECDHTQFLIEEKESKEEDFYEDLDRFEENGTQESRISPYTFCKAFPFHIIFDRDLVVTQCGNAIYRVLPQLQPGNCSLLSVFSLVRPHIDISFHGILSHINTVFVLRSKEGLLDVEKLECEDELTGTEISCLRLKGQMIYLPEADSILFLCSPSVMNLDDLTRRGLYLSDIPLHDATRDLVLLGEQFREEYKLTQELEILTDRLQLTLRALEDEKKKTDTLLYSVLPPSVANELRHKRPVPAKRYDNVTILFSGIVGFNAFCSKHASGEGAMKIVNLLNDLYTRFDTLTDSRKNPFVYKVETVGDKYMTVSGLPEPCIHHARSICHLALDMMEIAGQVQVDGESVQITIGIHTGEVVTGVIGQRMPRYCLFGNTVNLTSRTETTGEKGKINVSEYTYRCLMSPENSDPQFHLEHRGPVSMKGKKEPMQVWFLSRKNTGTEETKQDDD", "sequence (O75343 whole entry)": "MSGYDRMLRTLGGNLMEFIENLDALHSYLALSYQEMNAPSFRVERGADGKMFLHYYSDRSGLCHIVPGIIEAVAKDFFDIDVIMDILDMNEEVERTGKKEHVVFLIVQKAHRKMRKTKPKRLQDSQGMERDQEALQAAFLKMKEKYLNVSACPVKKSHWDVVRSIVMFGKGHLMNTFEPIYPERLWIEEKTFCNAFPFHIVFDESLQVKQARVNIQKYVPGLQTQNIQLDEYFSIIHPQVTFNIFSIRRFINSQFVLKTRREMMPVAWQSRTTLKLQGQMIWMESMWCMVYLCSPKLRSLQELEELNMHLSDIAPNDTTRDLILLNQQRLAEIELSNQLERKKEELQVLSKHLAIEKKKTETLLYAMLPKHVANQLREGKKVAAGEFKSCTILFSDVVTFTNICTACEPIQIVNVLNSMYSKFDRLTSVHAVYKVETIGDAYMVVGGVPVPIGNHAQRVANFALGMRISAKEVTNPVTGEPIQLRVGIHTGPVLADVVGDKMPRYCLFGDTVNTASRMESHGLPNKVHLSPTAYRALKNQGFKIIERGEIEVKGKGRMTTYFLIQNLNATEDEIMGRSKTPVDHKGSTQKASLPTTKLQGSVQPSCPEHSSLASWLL", "sequence (P33402 whole entry)": "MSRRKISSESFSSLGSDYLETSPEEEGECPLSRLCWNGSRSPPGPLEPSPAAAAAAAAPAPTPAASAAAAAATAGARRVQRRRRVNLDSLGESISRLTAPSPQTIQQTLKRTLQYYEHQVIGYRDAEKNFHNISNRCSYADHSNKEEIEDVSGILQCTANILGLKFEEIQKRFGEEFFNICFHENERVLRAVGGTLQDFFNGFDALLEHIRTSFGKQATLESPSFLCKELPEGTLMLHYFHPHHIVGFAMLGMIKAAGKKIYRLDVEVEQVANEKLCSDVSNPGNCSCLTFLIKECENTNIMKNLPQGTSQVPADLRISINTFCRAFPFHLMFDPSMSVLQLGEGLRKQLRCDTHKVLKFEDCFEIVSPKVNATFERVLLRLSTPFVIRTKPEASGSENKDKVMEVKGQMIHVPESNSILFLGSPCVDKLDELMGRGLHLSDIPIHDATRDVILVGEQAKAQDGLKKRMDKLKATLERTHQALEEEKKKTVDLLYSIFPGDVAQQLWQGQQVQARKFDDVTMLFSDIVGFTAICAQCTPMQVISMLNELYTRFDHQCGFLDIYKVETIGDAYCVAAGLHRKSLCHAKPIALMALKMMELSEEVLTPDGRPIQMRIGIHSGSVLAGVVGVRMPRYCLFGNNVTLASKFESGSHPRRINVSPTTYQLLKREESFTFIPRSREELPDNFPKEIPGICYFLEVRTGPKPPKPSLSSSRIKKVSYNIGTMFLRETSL", "sequence (Q02108 whole entry)": "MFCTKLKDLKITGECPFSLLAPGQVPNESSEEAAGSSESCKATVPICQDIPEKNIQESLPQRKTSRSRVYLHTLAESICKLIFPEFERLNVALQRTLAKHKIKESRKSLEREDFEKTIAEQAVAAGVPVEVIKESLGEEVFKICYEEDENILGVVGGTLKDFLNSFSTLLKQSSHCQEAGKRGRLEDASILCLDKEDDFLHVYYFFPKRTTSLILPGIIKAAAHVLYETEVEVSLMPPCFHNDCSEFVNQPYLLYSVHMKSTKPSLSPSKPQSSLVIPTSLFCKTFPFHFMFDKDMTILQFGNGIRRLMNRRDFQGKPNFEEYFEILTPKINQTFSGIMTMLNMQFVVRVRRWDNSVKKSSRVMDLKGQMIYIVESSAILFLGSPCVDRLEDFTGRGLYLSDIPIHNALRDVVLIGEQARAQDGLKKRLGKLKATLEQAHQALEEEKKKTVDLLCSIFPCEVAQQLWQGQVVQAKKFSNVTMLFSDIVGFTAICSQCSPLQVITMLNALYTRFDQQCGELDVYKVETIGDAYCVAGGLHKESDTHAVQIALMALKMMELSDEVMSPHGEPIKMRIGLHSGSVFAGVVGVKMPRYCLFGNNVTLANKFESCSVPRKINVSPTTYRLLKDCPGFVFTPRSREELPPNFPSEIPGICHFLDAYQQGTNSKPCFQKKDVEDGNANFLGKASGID", "experiment": "Effect on YC-1 mediated activation of sGC in presence of carbon monoxide", "outline": "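Purified sGC from a baculovirus/Sf9 expression system, measured with CO by end-point assay in 4% v/v DMSO across a range of YC-1 concentrations, with and without a fixed level of the test compound. Assays ran 2 min in triplicate, and errors are mean + range/2. EC50 came from a four-parameter logistic fit.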"}}}
{"smiles": "[N-]=[N+]=Nc1cccc(Cn2nc(-c3ccc(CO)o3)c3ccccc32)c1", "values": [{"measurement": "Activity", "setting": "[1]", "result": 2}, {"measurement": "Activity", "setting": "[2]", "result": 7.1}]}
{"smiles": "[N-]=[N+]=Nc1ccc2c(c1)c(-c1ccc(CO)o1)nn2Cc1ccccc1", "values": [{"measurement": "Activity", "setting": "[1]", "result": 1.7}, {"measurement": "Activity", "setting": "[2]", "result": 4.4}]}
{"smiles": "OCc1ccc(-c2nn(Cc3ccccc3)c3ccccc23)o1", "values": [{"measurement": "Activity", "setting": "[1]", "result": 9.2}, {"measurement": "Activity", "setting": "[2]", "result": 139}]}
{"smiles": "[N-]=[N+]=Nc1ccc2c(-c3ccc(CO)o3)nn(Cc3ccccc3)c2c1", "values": [{"measurement": "Activity", "setting": "[1]", "result": 3.4}, {"measurement": "EC50", "setting": "[3]", "result": 21.9, "unit": "µM"}, {"measurement": "Activity", "setting": "[2]", "result": 29}]}
{"smiles": "[N-]=[N+]=Nc1ccc(Cn2nc(-c3ccc(CO)o3)c3ccccc32)cc1", "values": [{"measurement": "Activity", "setting": "[1]", "result": 4.7}, {"measurement": "Activity", "setting": "[2]", "result": 20.3}]}
